Measured values published in ChEMBL document CHEMBL1687750, “Nonclinical pharmacokinetics of oseltamivir and oseltamivir carboxylate in the central nervous system” (Antimicrob Agents Chemother, 2009).

Tests used:
[1] = system: Brain; assay: Cmax in non-perfused Sprague-Dawley rat brain assessed as active metabolite oseltamivir carboxylate level at 30 mg/kg, iv; type: ADME, organism-based; design: dose 30 mg/kg, route intravenous; conditions: in vivo
Procedure, shortened: (§1)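 Nonfasted adult rats received 30 mg/kg in aqueous 0.9% NaCl (pH 4.0) by slow tail-vein injection over 20–30 s. Groups were sampled at 5 min and 0.25, 0.5, 1, 2, 4 and 8 h, with 4–5 rats per time point, under terminal isoflurane. Blood was taken by heart puncture and CSF from the cisterna magna. Brains were homogenized either unperfused or after transcardial saline perfusion. Samples were assayed by LC-MS/MS, and pooled composite data were analyzed noncompartmentally.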

[2] = Ratio of drug level in brain to plasma in non-perfused Sprague-Dawley rat at 30 mg/kg, iv; type: ADME, organism-based; design: dose 30 mg/kg, route intravenous; conditions: brain and plasma, read-out: BPR
Procedure, shortened: (§2)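 Nonfasted Sprague-Dawley rats given 30 mg/kg i.v. in 0.9% NaCl pH 4.0 by tail vein over 20–30 s. Terminal sampling under isoflurane at 5 min, 0.25, 0.5, 1, 2, 4 and 8 h (4–5 rats/time): plasma, CSF, and brain homogenate, with or without saline perfusion. LC-MS/MS. t1/2, Vss and ratios from noncompartmental analysis of pooled composite concentrations.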

[3] = system: Plasma; assay: Terminal half life in non-perfused Sprague-Dawley rat plasma assessed as active metabolite oseltamivir carboxylate level at 30 mg/kg, iv; type: ADME, organism-based; design: dose 30 mg/kg, route intravenous; conditions: in vivo; procedure, shortened: as §2
[4] = system: Brain; assay: Terminal half life in non-perfused Sprague-Dawley rat brain assessed as active metabolite oseltamivir carboxylate level at 30 mg/kg, iv; type: ADME, organism-based; design: dose 30 mg/kg, route intravenous; conditions: in vivo; procedure, shortened: as §2
[5] = system: Cerebrospinal fluid; assay: Cmax in perfused Sprague-Dawley rat cerebrospinal fluid assessed as active metabolite oseltamivir carboxylate level at 30 mg/kg, iv; type: ADME, organism-based; design: dose 30 mg/kg, route intravenous; conditions: in vivo, BLD = below limit of detection; procedure, shortened: as §1
[6] = Cmax ratio in brain to plasma in non-perfused Sprague-Dawley rat at 30 mg/kg, iv; type: ADME, organism-based; design: dose 30 mg/kg, route intravenous; conditions: brain and plasma; procedure, shortened: as §1
[7] = Prodrug conversion in 42 days old female rat liver S9 fractions assessed as paranitrophenol generation rate assessed per mg of protein per min; type: ADME, subcellular, S9 fraction
Procedure, shortened: (§3)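 Control esterase activity was measured by incubating 100 µM p-nitrophenyl acetate (final) with 0.05 mg rat brain or liver S9 protein in 1.5 ml Tris-HCl pH 7.4 for 1 min at 37°C. Reactions were quenched with acetonitrile, and product was quantified by HPLC-UV against external standards. The no-protein blank rate was subtracted, and rate was expressed per mg protein per min.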

[8] = Prodrug conversion in human liver S9 fractions assessed as oseltamivir carboxylate generation rate assessed per mg of protein per min; type: ADME, subcellular, S9 fraction
Procedure, shortened: (§4)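 S9 from brain or liver (rat S9 made by homogenizing tissue in ~4 ml Tris-sucrose buffer per g, supernatant after 9,000 × g at 10°C; pooled human brain and liver S9 also used), protein by bicinchoninic acid assay. Oseltamivir: triplicate, 10 μM 14C-oseltamivir final, 1.0 mg S9 protein, 100 mM Tris-HCl pH 7.4, 30 min at 37°C, quenched with TCA-acetonitrile.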

[9] = biological target: ATP-dependent translocase ABCB1 (Homo sapiens, UniProt P08183); assay: Inhibition of human MDR1-mediated digoxin permeability expressed in pig LLC-PK1 cells; type: cell-based
ATP-dependent translocase ABCB1, sequence (P08183 whole entry): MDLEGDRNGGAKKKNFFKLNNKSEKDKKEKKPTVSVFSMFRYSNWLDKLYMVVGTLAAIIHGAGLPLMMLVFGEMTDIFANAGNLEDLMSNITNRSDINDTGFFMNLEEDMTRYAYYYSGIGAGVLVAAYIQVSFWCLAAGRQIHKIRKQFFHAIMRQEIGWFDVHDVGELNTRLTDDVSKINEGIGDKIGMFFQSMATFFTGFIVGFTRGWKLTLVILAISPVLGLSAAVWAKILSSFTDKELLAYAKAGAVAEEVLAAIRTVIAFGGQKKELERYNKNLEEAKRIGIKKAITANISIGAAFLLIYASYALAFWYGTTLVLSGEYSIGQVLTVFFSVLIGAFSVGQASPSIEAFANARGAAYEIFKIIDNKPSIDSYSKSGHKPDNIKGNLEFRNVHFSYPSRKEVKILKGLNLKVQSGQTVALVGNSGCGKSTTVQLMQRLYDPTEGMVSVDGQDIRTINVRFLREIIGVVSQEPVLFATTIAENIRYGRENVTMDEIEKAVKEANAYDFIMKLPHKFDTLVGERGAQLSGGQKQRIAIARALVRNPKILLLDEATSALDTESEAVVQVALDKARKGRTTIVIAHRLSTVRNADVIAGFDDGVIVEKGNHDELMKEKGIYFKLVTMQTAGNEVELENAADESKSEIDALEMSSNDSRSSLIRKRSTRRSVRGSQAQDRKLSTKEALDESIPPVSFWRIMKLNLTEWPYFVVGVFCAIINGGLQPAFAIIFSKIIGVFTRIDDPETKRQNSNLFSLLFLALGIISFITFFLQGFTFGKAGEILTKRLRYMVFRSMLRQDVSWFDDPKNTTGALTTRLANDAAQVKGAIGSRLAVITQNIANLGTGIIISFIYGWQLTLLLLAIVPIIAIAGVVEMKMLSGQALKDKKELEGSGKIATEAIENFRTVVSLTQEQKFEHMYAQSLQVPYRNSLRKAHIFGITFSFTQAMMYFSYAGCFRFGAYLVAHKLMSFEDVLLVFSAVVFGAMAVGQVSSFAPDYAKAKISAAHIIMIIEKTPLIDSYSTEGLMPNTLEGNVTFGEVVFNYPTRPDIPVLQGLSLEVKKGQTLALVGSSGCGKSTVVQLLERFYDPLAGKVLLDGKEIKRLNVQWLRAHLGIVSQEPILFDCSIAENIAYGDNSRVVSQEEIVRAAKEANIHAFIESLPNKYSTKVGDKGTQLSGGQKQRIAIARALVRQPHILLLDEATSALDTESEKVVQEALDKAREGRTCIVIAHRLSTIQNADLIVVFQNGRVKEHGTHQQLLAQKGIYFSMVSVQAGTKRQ
Procedure, shortened: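 P-gp-transfected LLC-PK1 monolayers were used, with labeled digoxin (10 nM) as substrate and unlabeled oseltamivir (0.1–10 mM) added to both donor and receiver sides. Transport was bidirectional at 37°C under 5% CO2, with the acceptor side sampled up to 3 h and counted by scintillation. Three inserts were used per condition, and IC50 was derived from inhibition of digoxin transport.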

[10] = Prodrug conversion in 7 days old male rat brain S9 fractions assessed as paranitrophenol generation rate assessed per mg of protein per min; type: ADME, tissue-based
[11] = Prodrug conversion in commercial brain S9 fractions assessed as conversion of oseltamivir to oseltamivir carboxylate; type: ADME; procedure, shortened: as §4
[12] = Prodrug conversion in human liver S9 fractions assessed as paranitrophenol generation rate assessed per mg of protein per min; type: ADME, subcellular, S9 fraction
[13] = Prodrug conversion in commercial liver S9 fractions assessed as conversion of oseltamivir to oseltamivir carboxylate; type: ADME, subcellular, Liver S9 fraction; procedure, shortened: as §4
[14] = Prodrug conversion assessed as oseltamivir carboxylate level in presence of Sf9 cell culture supernatant expressing human recombinant HCE1 after 30 mins; type: ADME; conditions: sf9, 0.5 h
Procedure, shortened: (§5)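 Culture supernatants from baculovirus-infected Sf9 cells (day 5–7; 1.0 mg/ml protein) were incubated in triplicate with 10 µM 14C-oseltamivir in 100 mM Tris-HCl at 37°C for 30 min. Reactions were quenched with TCA-acetonitrile, then analyzed by HPLC with fraction scintillation counting. Conversion was calculated as OC radioactivity over total radioactivity, corrected for no-enzyme hydrolysis. Wild-type virus and liver S9 served as controls.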

[15] = Prodrug conversion in 7 days old male rat liver S9 fractions assessed as conversion of oseltamivir to oseltamivir carboxylate; type: ADME, subcellular, S9 fraction; procedure, shortened: as §4
[16] = Prodrug conversion in 7 days old female rat liver S9 fractions assessed as oseltamivir carboxylate generation rate assessed per mg of protein per min; type: ADME, subcellular, S9 fraction; procedure, shortened: as §4
[17] = Prodrug conversion in 7 days old male rat liver S9 fractions assessed as oseltamivir carboxylate generation rate assessed per mg of protein per min; type: ADME, subcellular, S9 fraction; procedure, shortened: as §4
[18] = Clearance in Sprague-Dawley rat at 30 mg/kg, iv; type: ADME, organism-based; design: dose 30 mg/kg, route intravenous; conditions: in vivo; procedure, shortened: as §1
[19] = Prodrug conversion in 42 days old male rat liver S9 fractions assessed as conversion of oseltamivir to oseltamivir carboxylate; type: ADME, subcellular, S9 fraction
Procedure, shortened: (§6)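 Rat brain or liver S9 (9,000 × g supernatant; 1.0 mg protein) was incubated in triplicate with 10 µM 14C-oseltamivir (final) in 100 mM Tris-HCl pH 7.4 for 30 min at 37°C. Reactions were quenched with TCA-acetonitrile, and the fraction converted to OC was measured by radioflow HPLC with fractionation. Rate was calculated as (pmol/ml substrate × fraction hydrolyzed)/(mg protein/ml × time), minus the no-protein background.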

[20] = Prodrug conversion in commercial liver S9 fractions assessed as oseltamivir carboxylate generation rate assessed per mg of protein per min; type: ADME, subcellular, S9 fraction; procedure, shortened: as §4
[21] = Prodrug conversion in commercial brain S9 fractions assessed as oseltamivir carboxylate generation rate assessed per mg of protein per min; type: ADME; procedure, shortened: as §4
[22] = Prodrug conversion in human brain S9 fractions assessed as conversion of oseltamivir to oseltamivir carboxylate; type: ADME; procedure, shortened: as §4
[23] = Prodrug conversion in 7 days old female rat liver S9 fractions assessed as conversion of oseltamivir to oseltamivir carboxylate; type: ADME, subcellular, S9 fraction; procedure, shortened: as §4
[24] = Prodrug conversion in human brain S9 fractions assessed as oseltamivir carboxylate generation rate assessed per mg of protein per min; type: ADME; procedure, shortened: as §4
[25] = Prodrug conversion in 7 days old male rat brain S9 fractions assessed as oseltamivir carboxylate generation rate assessed per mg of protein per min; type: ADME, tissue-based; procedure, shortened: as §4
[26] = Prodrug conversion assessed as oseltamivir carboxylate level in presence of Sf9 cell culture supernatant expressing human recombinant HCE2 after 30 mins; type: ADME; conditions: sf9, 0.5 h; procedure, shortened: as §5
[27] = AUC (0 to infinity) ratio in brain to plasma in perfused Sprague-Dawley rat at 30 mg/kg, iv; type: ADME, organism-based; design: dose 30 mg/kg, route intravenous; conditions: brain and plasma, read-out: Ratio AUC; procedure, shortened: as §1
[28] = Prodrug conversion in 42 days old female rat brain S9 fractions assessed as paranitrophenol generation rate assessed per mg of protein per min; type: ADME, tissue-based; procedure, shortened: as §3
[29] = Prodrug conversion in 7 days old female rat liver S9 fractions assessed as paranitrophenol generation rate assessed per mg of protein per min; type: ADME, subcellular, S9 fraction
[30] = Prodrug conversion in 42 days old male rat brain S9 fractions assessed as oseltamivir carboxylate generation rate assessed per mg of protein per min; type: ADME, tissue-based; procedure, shortened: as §6

What does the source list for CCC(CC)O[C@@H]1C=C(C(=O)O)C[C@H](N)[C@H]1NC(C)=O [OSELTAMIVIR CARBOXYLATE]?
Cmax [1]: 164 ng/g; Kp [2]: 0.02; beta t1/2 [3]: 1.69 h; beta t1/2 [4]: 0.508 h; Cmax [5]: BLD; Kp [6]: 0.02

Which Activity [7] does the source give for CCOC(=O)C1=C[C@@H](OC(CC)CC)[C@H](NC(C)=O)[C@@H](N)C1 [OSELTAMIVIR] here?
Its Activity is 1001 nmol.

What about the Activity [8] of the same compound?
Its Activity is 119 pmol/s.

And the IC50 [9]?
The IC50 was 1300 µM.

And the Activity [10]?
The Activity was 80 nmol.

What about the Activity [11] of the same compound?
Its Activity is 0.1%.

And the Activity [12]?
Its Activity is 574 nmol.

And the Activity [13]?
Its Activity is 3.79%.

What about the Activity [14] of the same compound?
Its Activity is “Active”.

What about the Activity [15] of the same compound?
Its Activity is 0.1%.

And the Activity [16]?
Its Activity is 0.34 pmol/s.

And the Activity [17]?
The Activity was 0.33 pmol/s.

And the clearance [18]?
The clearance was 93.9 mL/min/kg.

What about the Activity [19] of the same compound?
The Activity was 0.63%.

What about the Activity [20] of the same compound?
The Activity was 126 pmol/s.

And the Activity [21]?
Its Activity is 0.32 pmol/min/mg.

And the Activity [22]?
The Activity was 0.12%.

And the Activity ([22]; BLD = below limit of detection)?
Its Activity is “BLD”.

What about the Activity [23] of the same compound?
Its Activity is 0.1%.

And the Activity [24]?
The Activity was 0.39 pmol/s.

And the Activity ([24]; BLD = below limit of detection)?
The Activity was “BLD”.

What about the Activity [25] of the same compound?
The Activity was under 0.2 pmol/s.

And the Activity [26]?
Its Activity is “Not Active”.

What about the Kp [27] of the same compound?
The Kp was 0.21.

What about the Activity [28] of the same compound?
The Activity was 70 nmol.

And the Activity [29]?
The Activity was 538 nmol.

And the Activity [30]?
Its Activity is 0.52 pmol/s.
